From ChEMBL document CHEMBL5096172, “Tricyclic Triazoles as σ1 Receptor Antagonists for Treating Pain” (J Med Chem, 2021)

Columns and labels:
[1] = Clearance in CD-1 mouse at 10 mg/kg, po by HPLC-MS/MS analysis relative to liver blood flow; assay type: ADME, organism-based; settings: in vivo
How it was run: (§1)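 Male Wistar rats (250−300 g, groups of 2) or male CD1 mice (25−30 g, groups of 16) dosed 10 mg/kg orally in 0.5% HPMC or 1 mg/kg iv in saline. Blood taken over time from saphenous vein or by intracardiac puncture into heparin tubes. Plasma spun at 4 °C, stored −80 °C, assayed by HPLC−MS/MS after protein precipitation. Noncompartmental analysis.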

[2] = Clearance in wistar rat at 10 mg/kg, po by HPLC-MS/MS analysis relative to liver blood flow; assay type: ADME, organism-based; settings: in vivo; how it was run: as §1

CL [1]: 65% | CL [2]: 109%
SMILES: Cc1cc(OCCN2CCOCC2)nn1-c1ccc2ccccc2c1
